Screening data deposited in PubChem BioAssay by several laboratories.
RORa activator – activators of orphan receptor RORA, primary screen, cell-based, luminescence; 65,000 tested, 1.5% active; activation, % at 10 µM; Nuclear receptor ROR-alpha (Homo sapiens), P35398; CHO-K1 Gal4-RORA LBD luciferase reporter; percent increase over mock-subtracted basal signal;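 active = activation above the mean of all tested compounds plus 3 SD, cut at about 49% in these data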;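 note: 0% = DMSO-treated RORA cells and 100% = added signal equal to DMSO minus mock-transfected cells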
BAP1 block – inhibitors of BAP1 deubiquitinase, primary screen, biochemical, Ub-AMC fluorescence, kinetic; recombinant BAP1, Ub-AMC hydrolysis fluorescence kinetic; active compounds read low; 72,000 tested, 0.48% active; calls only at 20 µM;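 active = activity remaining at or below 50% of control, provided the compound also passes the data quality filters; inactive = the rest, including low values that fail the filters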;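 note: 100% = DMSO wells rate and 0% = substrate alone blank rate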
Target sequence (Q92560 whole entry, looked up): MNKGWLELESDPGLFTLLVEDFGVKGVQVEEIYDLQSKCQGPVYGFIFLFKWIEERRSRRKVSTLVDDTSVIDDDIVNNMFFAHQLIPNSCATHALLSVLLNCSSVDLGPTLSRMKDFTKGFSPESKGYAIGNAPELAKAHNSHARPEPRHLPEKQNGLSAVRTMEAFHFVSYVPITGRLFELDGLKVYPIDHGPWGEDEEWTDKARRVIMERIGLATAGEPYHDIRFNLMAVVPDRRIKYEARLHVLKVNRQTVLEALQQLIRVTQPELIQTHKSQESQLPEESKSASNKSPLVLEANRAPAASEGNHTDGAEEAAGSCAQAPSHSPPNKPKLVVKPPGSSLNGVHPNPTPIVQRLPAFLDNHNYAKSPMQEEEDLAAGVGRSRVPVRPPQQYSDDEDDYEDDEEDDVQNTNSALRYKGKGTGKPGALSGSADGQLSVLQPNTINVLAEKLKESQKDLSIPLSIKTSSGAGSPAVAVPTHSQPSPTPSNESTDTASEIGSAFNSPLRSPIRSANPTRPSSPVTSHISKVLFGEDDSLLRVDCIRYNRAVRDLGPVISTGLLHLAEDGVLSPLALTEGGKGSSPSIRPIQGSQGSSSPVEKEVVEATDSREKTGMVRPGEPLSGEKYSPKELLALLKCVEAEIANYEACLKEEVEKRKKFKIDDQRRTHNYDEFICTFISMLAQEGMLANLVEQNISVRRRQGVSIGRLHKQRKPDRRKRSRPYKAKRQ
ERa coact pot – enhancers of ERα–SRC-1 coactivator binding, primary screen, biochemical, TR-FRET, ERα LBD, low estradiol; coactivator binding (% of control), % at 25.6 µM; 86,000 tested, 1.3% active; Estrogen receptor (Homo sapiens), P03372; TR-FRET ERalpha-LBD/SRC-Cy5 coactivator binding, 2 h; 100 = basal binding, no effect; AID 639, 2007; in the data active = activity above about 200%;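 note: binding measured in presence of low estradiol as agonist stimulus; 0% = peptide alone without receptor and 100% = receptor with peptide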
SF-1 act – activators of human SF-1, primary screen, cell-based, CHO-K1, Gal4-SF-1 LBD, luciferase luminescence | Steroidogenic factor 1 (Homo sapiens), Q13285 | CHO-K1 Gal4-SF-1 LBD luciferase reporter; % increase over DMSO SF-1-specific signal | activation, % at 10 µM | 65,000 tested, 1.9% active | AID 522, 2006;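 active = activation above the mean activation of all tested compounds plus 3 SD, cut at about 50% in these data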
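Compound – one dose, 10 µM compound, 1% DMSO · Test system – transient Gal4-SF-1 LBD reporter, CHO-K1 · Input – 4,000 cells in each well · Read-out basis – percent activation relative to DMSO median and mock-transfected background · Replicates – single measurement per compound · Technique – steady-glow luciferase luminescence, read after 15 min reagent incubation · Timing – 20 h compound treatment, 37 °C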
ERb coact inh – inhibitors of ERβ-SRC1 coactivator interaction, primary screen, biochemical, TR-FRET, ERβ LBD, SRC-1 peptide; Estrogen receptor beta (Homo sapiens), Q92731; TR-FRET ER-beta LBD / SRC1-Cy5 peptide binding; receptor agonist-loaded with 1 µM estradiol; inhibition, % at 25.6 µM; 86,000 tested, 1.3% active; AID 633, 2007;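 active = compounds whose percent inhibition of the receptor-coactivator binding signal exceeds about 50% in the single-dose screen, limit read from the data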;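 note: 0% = receptor plus peptide wells without compound and 100% = peptide-only wells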
ERa SRC1 inh – ERα–SRC-1 coactivator interaction inhibitors, primary screen, biochemical, TR-FRET, ERα LBD, estradiol-bound; Estrogen receptor (Homo sapiens), P03372; TR-FRET ER-alpha LBD / SRC-1 peptide; inhibition, % at 25.6 µM; 86,000 tested, 1.7% active; in the data active = inhibition above about 50%;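 note: 0% = receptor plus peptide control and 100% = peptide only without receptor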
Active calls of the source: *; i = inactive; . = no result shown; + = active, no number; [ ] = remark or other dose. Compounds with a hit are over-represented: about 5.1% of the library has one in this group of screens.

SMILES	RORa activator	BAP1 block	ERa coact pot	SF-1 act	ERb coact inh	ERa SRC1 inh
CCOC(=O)c1c(C)oc2c1c(C(c1cccnc1)N1CCN(C)CC1)c(O)c1ccccc12 (configuration not stated)	-8.7	i	50.7	-12.1	64.5*[fluorescence artefact?]	77.4*[fluorescence artefact?]
CCCCNC(=O)C(Cc1ccccc1)NS(=O)(=O)c1ccc2c(c1)c(=O)n(C)c(=O)n2C (configuration not stated)	.	.	122.3	.	12.3	85.5*[fluorescence artefact?]
CC1=C(C(=O)OC(C)C)C(c2ccco2)NC(=O)N1 (configuration not stated)	.	.	55.5	.	54.7*[fluorescence artefact?]	35.2
CSCCNC(=O)c1ccc(C(C)(C)C)cc1	73.1*	i	130.2	72.7*	-9.7	-1.2
CCCC(=O)Nc1nc(-c2ccc(OC)cc2)cs1	.	.	95.8	.	-1.5	-1.9
CC1CCN(S(=O)(=O)c2ccc(C(C)(C)C)cc2)CC1	.	i	.	.	.	.
O=C(CSc1ncn[nH]1)Nc1nc(-c2ccccc2)ns1	37.8	i	113.0	54.6*	-1.1	1.3
Cc1ncoc1C(=O)Nc1ccc(Oc2ccccc2)cc1	32.1	i	95.2	58.7*	8.7	3.9
O=C(Nc1nc(-c2ccc(Cl)s2)cs1)c1cccs1	18.4	i	100.5	30.1	5.7	-1.1
Cc1cc(C)cc(OCC(=O)NCCN2CCOCC2)c1	-14.5	i	111.6	14.9	85.2*[fluorescence artefact?]	-9.5
CCOC(=O)c1sc2nc(CC(=O)OC)nc(NCc3ccc(Cl)cc3)c2c1C	.	.	339.2*[fluorescence artefact?]	.	7.7	36.9
CCOc1cccc2cc(C(=O)Nc3cc(C)on3)c(=O)oc12	2.1	.	468.1*[fluorescence artefact?]	7.9	28.7	33.1
Cc1c(C(=O)OC2CCCC2)[nH]c2c1C(=O)CC(c1ccco1)C2 (configuration not stated)	-40.8	i	150.0	-43.7	18.1	12.9
Cc1ccccc1N(CCN1C(=O)c2cccc3c(N4CCCCC4)ccc(c23)C1=O)C(=O)c1ccc(S(=O)(=O)N(C)C)cc1	.	i	.	.	.	.
Cc1c(NS(=O)(=O)c2ccc3c(c2)OCCO3)cccc1-c1nc2cccnc2s1	.	.	243.9*[fluorescence artefact?]	.	4.7	13.0
Cc1ccc(C)c(NC(=O)c2cccnc2)c1	.	i	.	.	.	.
Cc1cc(C)n(CC(O)COc2ccccc2)n1 (configuration not stated)	.	.	100.6	.	-0.5	53.0*
COc1ccc(CC(=O)OCC(=O)Nc2ncc(Cl)cc2Cl)cc1OC	.	.	99.0	.	-4.3	-2.3
COC(=O)c1sc2ccccc2c1NC(=O)c1ccc(OC)cc1OC	.	i	.	.	.	.
CC1(C)Cc2c(ccc3ccccc23)C(c2cc3ccccc3oc2=O)=N1	.	.	72.8	.	18.3	59.5*[fluorescence artefact?]
O=C(OCC(=O)N1CCc2ccccc21)C1=COCCO1	4.3	i	126.2	1.5	-4.0	-0.5
O=C(Cc1ccccc1)Nc1ccc2oc(-c3cccnc3)nc2c1	6.3	i	789.5*	20.3	-16.5	-63.5
CS(=O)(=O)Nc1ccc(C(=O)OC2CCCCC2)cc1	.	i	.	.	.	.
CC(C)(C)n1nnnc1C(c1cc2cc3c(cc2[nH]c1=O)OCCO3)N1CCSCC1 (configuration not stated)	0.4	.	84.8	-24.5	-0.3	7.0
Cc1nn(CC(=O)Nc2ccc3c(c2)oc2ccccc23)c(=O)c2ccccc12	-3.3	.	106.2	0.9	50.9*[fluorescence artefact?]	80.7*[fluorescence artefact?]
SMILES	RORa activator	BAP1 block	ERa coact pot	SF-1 act	ERb coact inh	ERa SRC1 inh
Cc1cccc(OCc2nc(-c3nonc3N)no2)c1C	81.3*	i	159.9	32.6	-3.4	7.7
Cc1ccc(-n2c(SCC(N)=O)nnc2-c2cccnc2)c(C)c1	-17.3	i	101.1	2.8	-6.8	-4.5
Nc1nonc1-c1noc(COc2ccccc2Cl)n1	87.9*	i	99.5	68.6*	-5.8	0.9
Cc1ccc(NC(=O)CSc2ncn(-c3ccccc3)n2)cc1C	.	.	93.8	.	-12.5	-14.1
CC1CCN(C(=O)c2cc(-c3ccc(Cl)c(Cl)c3)on2)CC1	26.5	i	104.0	8.1	-11.2	2.4
CC1(C)Cc2c(c(-c3ccccc3)[nH]c(=O)c2C#N)CS1	-12.7	i	122.6	-17.9	2.8	8.8
CCc1ccc(CNC(=O)C2CCC(=O)N2C2CCCCC2)cc1 (configuration not stated)	.	.	112.4	.	-10.0	2.9
O=C(Nc1cnn(C23CC4CC(CC(C4)C2)C3)c1)c1cnn2c(C(F)(F)F)cc(-c3ccco3)nc12	-7.0	.	172.6	4.6	60.4*	80.8*
CCN(CC)C(=O)c1cc(-c2ccc(Br)cc2)on1	17.5	i	94.3	55.8*	-7.0	6.0
N#Cc1c(-c2ccco2)cc(-c2ccccn2)nc1N	-10.4	i	28.0	-2.2	63.1*[fluorescence artefact?]	78.0*[fluorescence artefact?]
CCCCOC(=O)Nc1nc2ccc(OC)cc2s1	52.4*	i	111.5	22.7	6.9	5.4
O=S(=O)(Nc1cccnc1Cl)c1ccc2c(c1)OCCO2	.	.	121.0	.	2.6	2.4
CN(C(=O)c1ccccn1)c1nnc(-c2cnccn2)s1	44.5	i	109.5	69.9*	0.2	4.4
CC1=C(/C=C/C(C)=C/C=C/C(C)=C/C(=O)Nc2ccc(O)cc2)C(C)(C)CCC1	.	+	.	.	.	.
O=C(NCCCN1CCOCC1)c1cc2c(=O)[nH]c3ccccc3c2s1	-8.4	i	223.7*	3.2	-8.0	-5.0
O=C(NCCCCNC(=O)c1cccc([N+](=O)[O-])c1)c1cccc([N+](=O)[O-])c1	.	i	.	.	.	.
COC(=O)c1ccc(Cn2cnc3c(sc4nc(N5CCOCC5)c5c(c43)CCCC5)c2=O)o1	-16.3	.	202.6*	-0.6	36.1	10.4
CCOc1cc(N2CCOCC2)c(OCC)cc1NC(=O)COc1ncnc2ccc(Br)cc12	.	.	77.5	.	27.0	54.3*[fluorescence artefact?]
CCOC(=O)c1c(C)nc(-c2ccccc2)nc1N	51.1*	i	102.8	58.5*	5.5	7.4
O=C(NC1CCN(Cc2ccccc2)CC1)C1CCN(c2nnc(-n3cccc3)s2)CC1	3.1	i	-0.4	-3.3	16.1	53.9*[fluorescence artefact?]
O=C(Nc1ccncc1)c1cc2c(ccc3ccccc32)oc1=O	.	i	.	.	.	.
O=C1c2ccccc2-c2cc(Cl)nc3ccc(Nc4ccccc4)c1c23	.	i	.	.	.	.
O=C(Nc1ccc(N2CCOCC2)cc1)c1ccc2nc(-c3ccco3)c(-c3ccco3)nc2c1	-3.2	.	42.1	-24.6	50.5*[fluorescence artefact?]	80.1*[fluorescence artefact?]
